Laboratory results taken from ChEMBL document CHEMBL1153988 (J Med Chem, 2009).
Activity calls are given as the source filed them. The calls are words filed in the database; no cut-off is given here.

Columns and labels:
[1] = tested on: Mus musculus; assay: Anticonvulsant activity in CF1 albino mouse assessed as protection against scMet-induced seizures at 300 mg/kg, ip after 0.5 hrs; type: functional, organism-based; design: dose 300 mg/kg
In short: (§1)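 Adult male CF no. 1 albino mice (18-25 g) dosed intraperitoneally with compound suspended in 0.5% methylcellulose (0.01 mL/g). Convulsant challenge given subcutaneously as a 0.85% pentylenetetrazol solution in 0.9% saline. Read-out is animals protected over animals tested, with neurotoxicity scored in parallel.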

[2] = organism: Rattus norvegicus; assay: Protective index, ratio of TD50 for albino Sprague-Dawley rat to ED50 for scMet-induced albino Sprague-Dawley rat seizure model; type: functional
In short: (§2)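 Protective index is the rat TD50 (minimal motor impairment) divided by the ED50 in the MES or sc pentylenetetrazol test. Male Sprague-Dawley rats were dosed orally in 0.5% methylcellulose, and both values came from probit analysis.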

[3] = tested on: Mus musculus; assay: Anticonvulsant activity in CF1 albino mouse assessed as protection against scMet-induced seizures at 300 mg/kg, ip after 4 hrs; type: functional, organism-based; design: dose 300 mg/kg; in short: as §1
[4] = tested on: Mus musculus; assay: Neurotoxicity in CF1 albino mouse at 30 mg/kg, ip after 0.5 hrs; type: toxicity, organism-based; design: dose 30 mg/kg, route intraperitoneal; conditions: in vivo
In short: (§3)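 Male CF no. 1 albino mice (18-25 g) received a single ip dose as a suspension in 0.5% methylcellulose. The read-out was the number of animals showing neurotoxicity (minimal motor impairment) over the number tested.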

[5] = tested on: Rattus norvegicus; assay: Anticonvulsant activity in albino Sprague-Dawley rat assessed as protection against maximal electroshock-induced seizures at 50 mg/kg, po after 15 mins; type: functional
In short: (§4)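 Adult male Sprague-Dawley albino rats (100-150 g) dosed orally with compound suspended in 0.5% methylcellulose (0.04 mL per 10 g). Maximal electroshock challenge at the stated time. Protection is scored in 25% steps as the fraction of animals protected, with neurotoxicity recorded in parallel.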

[6] = tested on: Mus musculus; assay: Neurotoxicity in CF1 albino mouse at 300 mg/kg, ip after 0.5 hrs; type: toxicity, organism-based; design: dose 300 mg/kg, route intraperitoneal; conditions: in vivo; in short: as §3
[7] = Neurotoxicity in po dosed albino Sprague-Dawley rat assessed as minimal motor impairment; type: toxicity, organism-based; conditions: in vivo
In short: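 Rats: male Sprague-Dawley (100-150 g), oral dosing in 0.5% methylcellulose. Doses were varied to give four points between no minimal motor impairment and all animals impaired. TD50 and 95% confidence intervals came from probit analysis.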

[8] = organism: Rattus norvegicus; assay: Protective index, ratio of TD50 for albino Sprague-Dawley rat to ED50 for maximal electroshock-induced albino Sprague-Dawley rat seizure model; type: functional; in short: as §2
[9] = tested on: Rattus norvegicus; assay: Anticonvulsant activity in po dosed albino Sprague-Dawley rat assessed as protection against scMet-induced seizures; type: functional
In short: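 Male Sprague-Dawley albino rats (100-150 g) were dosed orally in 0.5% methylcellulose and tested by MES or by sc pentylenetetrazol (2.82% in 0.9% saline). Doses were varied to give 3-4 points between 0% and 100% protection. ED50 and 95% confidence intervals came from probit analysis.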

[10] = tested on: Rattus norvegicus; assay: Anticonvulsant activity in albino Sprague-Dawley rat assessed as protection against scMet-induced seizures at 50 mg/kg, po after 1 hr; type: functional
In short: (§5)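 Male Sprague-Dawley albino rats (100-150 g) were given the compound orally as a suspension in 0.5% methylcellulose. Seizures were induced by subcutaneous pentylenetetrazol, dissolved in 0.9% saline as a 2.82% solution. The read-out was animals protected over animals tested.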

[11] = tested on: Rattus norvegicus; assay: Anticonvulsant activity in albino Sprague-Dawley rat assessed as protection against scMet-induced seizures at 50 mg/kg, po; type: functional, organism-based; design: dose 50 mg/kg; in short: as §5
[12] = tested on: Rattus norvegicus; assay: Anticonvulsant activity in albino Sprague-Dawley rat assessed as protection against scMet-induced seizures at 50 mg/kg, po after 2 hrs; type: functional; in short: as §5
[13] = tested on: Rattus norvegicus; assay: Anticonvulsant activity in albino Sprague-Dawley rat assessed as protection against maximal electroshock-induced seizures at 50 mg/kg, po after 1 hr; type: functional; in short: as §4
[14] = tested on: Rattus norvegicus; assay: Anticonvulsant activity in albino Sprague-Dawley rat assessed as protection against maximal electroshock-induced seizures at 50 mg/kg, po after 2 hrs; type: functional; in short: as §4
[15] = tested on: Mus musculus; assay: Neurotoxicity in CF1 albino mouse at 30 mg/kg, ip after 4 hrs; type: toxicity, organism-based; design: dose 30 mg/kg, route intraperitoneal; conditions: in vivo; in short: as §3
[16] = tested on: Mus musculus; assay: Anticonvulsant activity in CF1 albino mouse assessed as protection against maximal electroshock-induced seizures at 30 mg/kg, ip after 4 hrs; type: functional, organism-based; design: dose 30 mg/kg
In short: (§6)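 Adult male CF no. 1 albino mice (18-25 g). Test compound suspended in 0.5% methylcellulose and given intraperitoneally at 0.01 mL/g body weight. Maximal electroshock challenge at the stated time. Read-out is the number of animals protected over the number tested; neurotoxicity is scored in parallel.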

[17] = tested on: Mus musculus; assay: Anticonvulsant activity in CF1 albino mouse assessed as protection against scMet-induced seizures at 30 mg/kg, ip after 4 hrs; type: functional, organism-based; design: dose 30 mg/kg; in short: as §1
[18] = tested on: Mus musculus; assay: Neurotoxicity in CF1 albino mouse at 100 mg/kg, ip after 4 hrs; type: toxicity, organism-based; design: dose 100 mg/kg, route intraperitoneal; conditions: in vivo; in short: as §3
[19] = tested on: Rattus norvegicus; assay: Anticonvulsant activity in po dosed albino Sprague-Dawley rat assessed as protection against maximal electroshock-induced seizures; type: functional
[20] = tested on: Mus musculus; assay: Anticonvulsant activity in CF1 albino mouse assessed as protection against maximal electroshock-induced seizures at 30 mg/kg, ip after 0.5 hrs; type: functional, organism-based; design: dose 30 mg/kg; in short: as §6
[21] = tested on: Mus musculus; assay: Anticonvulsant activity in CF1 albino mouse assessed as protection against maximal electroshock-induced seizures at 300 mg/kg, ip after 4 hrs; type: functional, organism-based; design: dose 300 mg/kg; in short: as §6
[22] = tested on: Mus musculus; assay: Anticonvulsant activity in CF1 albino mouse assessed as protection against maximal electroshock-induced seizures at 100 mg/kg, ip after 4 hrs; type: functional, organism-based; design: dose 100 mg/kg; in short: as §6
[23] = tested on: Rattus norvegicus; assay: Anticonvulsant activity in albino Sprague-Dawley rat assessed as protection against scMet-induced seizures at 50 mg/kg, po after 15 mins; type: functional; in short: as §5
[24] = tested on: Mus musculus; assay: Anticonvulsant activity in CF1 albino mouse assessed as protection against maximal electroshock-induced seizures at 100 mg/kg, ip after 0.5 hrs; type: functional, organism-based; design: dose 100 mg/kg; in short: as §6
[25] = tested on: Rattus norvegicus; assay: Anticonvulsant activity in albino Sprague-Dawley rat assessed as protection against maximal electroshock-induced seizures at 50 mg/kg, po after 4 hrs; type: functional, organism-based; design: dose 50 mg/kg; in short: as §4
[26] = tested on: Rattus norvegicus; assay: Anticonvulsant activity in albino Sprague-Dawley rat assessed as protection against scMet-induced seizures at 50 mg/kg, po after 30 mins; type: functional; in short: as §5
[27] = tested on: Rattus norvegicus; assay: Neurotoxicity in albino Sprague-Dawley rat assessed as minimal motor impairment at 200 mg/kg, po; type: toxicity, organism-based; design: dose 200 mg/kg, route oral; conditions: in vivo
In short: (§7)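 Neurotoxicity was scored in male Sprague-Dawley albino rats (100-150 g) dosed orally with a suspension in 0.5% methylcellulose. The read-out was the fraction of animals showing neurotoxicity (minimal motor impairment).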

[28] = tested on: Rattus norvegicus; assay: Anticonvulsant activity in albino Sprague-Dawley rat assessed as protection against scMet-induced seizures at 50 mg/kg, po after 4 hrs; type: functional; in short: as §5
[29] = tested on: Mus musculus; assay: Anticonvulsant activity in CF1 albino mouse assessed as protection against maximal electroshock-induced seizures at 300 mg/kg, ip after 0.5 hrs; type: functional, organism-based; design: dose 300 mg/kg; in short: as §6
[30] = tested on: Mus musculus; assay: Anticonvulsant activity in CF1 albino mouse assessed as protection against scMet-induced seizures at 100 mg/kg, ip after 4 hrs; type: functional, organism-based; design: dose 100 mg/kg; in short: as §1
[31] = tested on: Rattus norvegicus; assay: Anticonvulsant activity in albino Sprague-Dawley rat assessed as protection against maximal electroshock-induced seizures at 50 mg/kg, po after 30 mins; type: functional; in short: as §4
[32] = tested on: Mus musculus; assay: Anticonvulsant activity in CF1 albino mouse assessed as protection against scMet-induced seizures at 100 mg/kg, ip after 0.5 hrs; type: functional, organism-based; design: dose 100 mg/kg; in short: as §1
[33] = tested on: Rattus norvegicus; assay: Neurotoxicity in albino Sprague-Dawley rat at 50 mg/kg, po; type: toxicity, organism-based; design: dose 50 mg/kg, route oral; conditions: in vivo; in short: as §7
[34] = tested on: Mus musculus; assay: Anticonvulsant activity in CF1 albino mouse assessed as protection against scMet-induced seizures at 30 mg/kg, ip after 0.5 hrs; type: functional, organism-based; design: dose 30 mg/kg; in short: as §1
[35] = tested on: Mus musculus; assay: Neurotoxicity in CF1 albino mouse at 300 mg/kg, ip after 4 hrs; type: toxicity, organism-based; design: dose 300 mg/kg, route intraperitoneal; conditions: in vivo; in short: as §3

Question: Which results are given for `CC1(C)C(C)(C)C1(Cl)C(N)=O`?
Answer: Activity [1]: Toxic; PI [2]: >7.8; Activity [3]: Non-toxic; Activity [4]: Non-toxic; Activity [5]: 25%; Activity [6]: Toxic; TD50 [7]: > 200 mg/kg; PI [8]: >2.1; ED50 [9]: 27 mg/kg; Activity [10]: 50%; Activity [11]: Active; Activity [12]: 25%; Activity [13]: 75%; Activity [14]: 75%; Activity [15]: Non-toxic; Activity [16]: Non-toxic; Activity [17]: Non-toxic; Activity [18]: Non-toxic; ED50 [19]: 97 mg/kg; Activity [20]: Non-toxic; Activity [21]: Non-toxic; Activity [22]: Non-toxic; Activity [23]: inactive; Activity [24]: Non-toxic; Activity [25]: inactive; Activity [26]: 50%; Activity [27]: Non-toxic; Activity [28]: inactive; Activity [29]: Toxic; Activity [30]: Non-toxic; Activity [31]: 25%; Activity [32]: Non-toxic; Activity [33]: Not Active; Activity [34]: Non-toxic; Activity [35]: Non-toxic
